# Experimental data taken from ChEMBL document CHEMBL1144700, “Synthesis of new N-phenylpyrazole derivatives with potent antimicrobial activity” (2008).
# Tests used:
# Type in all cases: functional
# Pseudomonas aeruginosa = test: Antibacterial activity against Pseudomonas aeruginosa after 24 hrs by agar diffusion test
# In short: (§1)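 Disc diffusion: organism culture swabbed dry onto prepared agar plates; sterile 9.6 mm discs soaked in compound solution (stock 0.5 g in 10 ml DMF), dried and laid on the inoculated surface. Standard antimicrobial disc placed at the plate centre. Incubation at 37 °C for 24 h.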
# Candida albicans = test: Antifungal activity against Candida albicans after 24 hrs by agar diffusion test; in short: as §1
# Staphylococcus aureus = test: Antibacterial activity against Staphylococcus aureus after 24 hrs by agar diffusion test; in short: as §1
# Aspergillus fumigatus [1] = test: Antifungal activity against Aspergillus fumigatus after 24 hrs by agar diffusion test; in short: as §1
# Aspergillus fumigatus [2] = test: Antifungal activity against Aspergillus fumigatus after 72 hrs
# In short: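 Microwell growth assay with conidia from 48 h Sabouraud agar cultures, final 5 × 10³ conidia per well. Medium-only and fluconazole-range controls included. Incubated at 23 °C for 72 h with growth checked every 24 h, then read as absorbance at 620 nm. Each concentration run in triplicate and the experiment repeated three times.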
MIC (Aspergillus fumigatus [2]),SMILES,inhibition zone (IZ) (Pseudomonas aeruginosa),inhibition zone (IZ) (Candida albicans),inhibition zone (IZ) (Staphylococcus aureus),inhibition zone (IZ) (Aspergillus fumigatus [1])
,Cc1c(-c2cnc3sc4ccccc4n23)c(C(=O)Nc2ccccc2)nn1-c1ccccc1,10 mm/mg,12 mm/mg,12 mm/mg,0 mm/mg
,Cc1c(-c2ccc(Cl)cc2)nn2c(-c3c(C(=O)Nc4ccccc4)nn(-c4ccccc4)c3C)ccnc12,0 mm/mg,10 mm/mg,10 mm/mg,0 mm/mg
,Cc1c(-c2ccnc3nncn23)c(C(=O)Nc2ccccc2)nn1-c1ccccc1,13 mm/mg,12 mm/mg,13 mm/mg,0 mm/mg
,Cc1c(C(=O)/C=C/NNC(N)=S)c(C(=O)Nc2ccccc2)nn1-c1ccccc1,8 mm/mg,12 mm/mg,10 mm/mg,0 mm/mg
,Cc1c(-c2ccccc2)nn2c(-c3c(C(=O)Nc4ccccc4)nn(-c4ccccc4)c3C)ccnc12,0 mm/mg,10 mm/mg,8 mm/mg,0 mm/mg
,CN(C/C=C/C#CC(C)(C)C)Cc1cccc2ccccc12 [TERBINAFINE],,10 mm/mg,,10 mm/mg
25 µg/mL,Cc1c(C(=O)CBr)c(C(=O)Nc2ccccc2)nn1-c1ccccc1,20 mm/mg,16 mm/mg,18 mm/mg,12 mm/mg
,Cc1c(C(=O)CC2C(=O)CC(C)(C)CC2=O)c(C(=O)Nc2ccccc2)nn1-c1ccccc1,0 mm/mg,10 mm/mg,11 mm/mg,0 mm/mg
,O=C(N[C@H](CO)[C@H](O)c1ccc([N+](=O)[O-])cc1)C(Cl)Cl [CHLORAMPHENICOL],20 mm/mg,,21 mm/mg,
,Cc1c(-c2cc[nH]n2)c(C(=O)Nc2ccccc2)nn1-c1ccccc1,13 mm/mg,12 mm/mg,13 mm/mg,0 mm/mg
,CC(=O)c1c(C(=O)Nc2ccccc2)nn(-c2ccccc2)c1C,17 mm/mg,15 mm/mg,21 mm/mg,0 mm/mg
11 µg/mL,C[C@@H]1[C@H](O)[C@@H](C)/C=C/C=C/C=C/C=C/C=C/C=C/C=C/[C@H](O[C@@H]2O[C@H](C)[C@@H](O)[C@H](N)[C@@H]2O)C[C@@H]2O[C@](O)(C[C@@H](O)C[C@@H](O)[C@H](O)CC[C@@H](O)C[C@@H](O)CC(=O)O[C@H]1C)C[C@H](O)[C@H]2C(=O)O [AMPHOTERICIN B],,,,
,Cc1c(C(=O)/C=C/N(C)C)c(C(=O)Nc2ccccc2)nn1-c1ccccc1,14 mm/mg,15 mm/mg,14 mm/mg,0 mm/mg
,Cc1c(-c2cnc3ccccc3n2)c(C(=O)Nc2ccccc2)nn1-c1ccccc1,10 mm/mg,10 mm/mg,11 mm/mg,0 mm/mg
,Cc1c(-c2ccon2)c(C(=O)Nc2ccccc2)nn1-c1ccccc1,13 mm/mg,13 mm/mg,13 mm/mg,0 mm/mg
27.5 µg/mL,Clc1ccc(COC(Cn2ccnc2)c2ccc(Cl)cc2Cl)c(Cl)c1 (centres undefined) [MICONAZOLE],,,,
,Cc1c(-c2csc(N)n2)c(C(=O)Nc2ccccc2)nn1-c1ccccc1,18 mm/mg,13 mm/mg,13 mm/mg,0 mm/mg
